Measurements gathered from unrelated publications.
Each line is one published result; the experiments were not run side by side.
Target: Dual serine/threonine and tyrosine protein kinase (DSTYK, Homo sapiens, UniProt Q6XUX3)
One construct used (Q6XUX3 1-929): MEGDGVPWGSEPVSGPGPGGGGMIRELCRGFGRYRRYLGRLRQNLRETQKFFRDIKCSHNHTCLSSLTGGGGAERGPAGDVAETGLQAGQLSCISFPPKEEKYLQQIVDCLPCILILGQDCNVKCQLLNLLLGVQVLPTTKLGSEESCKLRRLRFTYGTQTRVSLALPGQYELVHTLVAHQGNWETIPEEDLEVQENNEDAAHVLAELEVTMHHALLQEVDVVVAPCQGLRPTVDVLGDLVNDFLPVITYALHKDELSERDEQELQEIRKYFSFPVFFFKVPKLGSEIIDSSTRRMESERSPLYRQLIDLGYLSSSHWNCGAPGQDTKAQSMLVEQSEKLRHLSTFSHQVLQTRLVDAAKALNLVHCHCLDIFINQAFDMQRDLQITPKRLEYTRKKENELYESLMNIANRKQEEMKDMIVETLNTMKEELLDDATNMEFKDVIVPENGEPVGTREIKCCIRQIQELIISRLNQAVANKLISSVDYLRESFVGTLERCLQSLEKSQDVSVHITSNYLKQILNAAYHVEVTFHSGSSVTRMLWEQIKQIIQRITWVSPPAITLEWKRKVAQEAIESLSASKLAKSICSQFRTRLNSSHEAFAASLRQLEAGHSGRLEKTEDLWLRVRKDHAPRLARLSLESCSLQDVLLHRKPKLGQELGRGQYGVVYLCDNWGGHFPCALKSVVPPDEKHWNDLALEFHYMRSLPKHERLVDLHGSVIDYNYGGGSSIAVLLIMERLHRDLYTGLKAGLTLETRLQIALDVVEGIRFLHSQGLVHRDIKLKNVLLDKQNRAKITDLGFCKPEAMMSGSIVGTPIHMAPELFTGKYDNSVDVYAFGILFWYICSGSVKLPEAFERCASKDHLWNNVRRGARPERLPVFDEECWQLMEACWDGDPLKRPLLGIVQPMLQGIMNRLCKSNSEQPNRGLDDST

Structure (SMILES) | observed | technique | concentration | remaining binding [%]
O=C(NCCCN1CCOCC1)c1ccc(Nc2nccc(-c3cc4ccccc4s3)n2)cc1 | binding | competition with immobilised ligand | 1 µM | 76
c1cncc(-c2cccc(Nc3nccc(NC4CCCCC4)n3)c2)c1 | binding | competition with immobilised ligand | 10 µM | 75
C[C@@H](c1ccc(-n2cnc3c(N)ncnc32)cc1)N1CCc2nn(C)c(Cc3ccccc3)c2C1=O | binding | competition with immobilised ligand | 0.1 µM | 58
COc1ncc2cc3ccccc3nc2c1C#N | cell-free assay | competition with immobilised ligand | 5 µM | 100
CN(c1nccc(-c2cnn3ncccc23)n1)C1CC1 | binding | – | 1 µM | 98
COc1cnc(Nc2cccc(S(N)(=O)=O)c2)nc1N1CCN(c2ccccc2)C(=O)C1 | binding | competition with immobilised ligand | 1 µM | 89
CN(CCCC(F)(F)F)c1nccc(-c2cnn3ncccc23)n1 | binding | – | 1 µM | 88
O=C(Nc1c[nH]nc1C(=O)NC1CCNCC1)c1cc(F)cc(F)c1 | binding | competition with immobilised ligand | 1 µM | 87
CN(C)C(=O)Cn1cc(-c2nc(C3(c4ccc(-c5cnc(N)nc5)cc4)CC3)no2)cn1 | cell-free assay | competition with immobilised ligand | 1 µM | 94
O=C(NCCCN1CCOCC1)c1ccc(Nc2ncc(Cl)c(-c3ccc(Cl)s3)n2)cc1 | binding | competition with immobilised ligand | 1 µM | 89
C[C@@H]1CN(c2cc(-c3n[nH]c4ccc(OC5(C)CC5)cc34)ncn2)C[C@H](C)O1 | cell-free assay | competition with immobilised ligand | 0.1 µM | 77
FC(F)(F)Oc1cccc(-c2cnc3ccc(-c4ccncc4)nn23)c1 | binding | competition with immobilised ligand | 5 µM | 49
CO[C@@H](C)c1c(Nc2ccc([C@@H](N(C)C(=O)C3CCS(=O)(=O)CC3)C(F)(F)F)cc2)cnc2cc(Cl)nn12 | cell-free assay | competition with immobilised ligand | 1 µM | 100
Cc1cnc(Nc2ccc(C(=O)N3CCC(N4CCCC4)CC3)cc2)nc1-c1cc2ccccc2s1 | binding | competition with immobilised ligand | 1 µM | 22
F[C@@H]1CCN(c2nccc(-c3cnn4ncccc34)n2)C1 | binding | – | 1 µM | 100
CC(C)(O)c1cncc(-c2nc3ccc(F)cc3n2C2CC2)c1 | cell-free assay | competition with immobilised ligand | 1 µM | 100
c1cnn2ncc(-c3ccnc(N4CCC45COC5)n3)c2c1 | binding | – | 1 µM | 79
NS(=O)(=O)c1cc(NC(=O)Cc2ccccc2)ccc1Oc1cccc(Cl)c1 | cell-free assay | competition with immobilised ligand | 1 µM | 83
N[C@@H]1CCN(c2nccc(-c3cnn4ncccc34)n2)C1 | binding | – | 1 µM | 100
CN1CCN(c2cnc3c(C4CCN(C(=O)c5ccc(OC(F)(F)F)cc5N)CC4)ncnc3c2)CC1 | cell-free assay | competition with immobilised ligand | 1 µM | 100
C[C@H]1CCN(c2nccc(-c3cnn4ncccc34)n2)C1 | binding | – | 1 µM | 94
CCc1ccccc1C(=O)Nc1n[nH]c2c(C)c(F)c(C3C(C#N)=C(C)N(C)C(C)=C3C#N)cc12 | cell-free assay | competition with immobilised ligand | 1 µM | 95
